Data from the RNAGym collection of RNA variant scans (doi:10.1126/science.aae0568).
This sample holds only a part of the variants without activity.

B1: tRNA (parent)
chain: GUUCCGUUGGCGUAAUGGUAACGCGUCUCCCUCCUAAGGAGAAGACUGCGGGUUCGAGUCCCGUACGGAACG

Variants of: B1
Assay: yeast fitness relative to wild type (ratio to wild type); higher = fitter; tRNA-Arg(CCU), competitive growth, 37 C, YPD
Outline: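 Genotype frequency changes were the basis for Darwinian fitness relative to wild type. The frequencies came from 100-nucleotide paired-end sequencing of gene amplicons from the start population and each end population of pooled yeast strains with tRNA-Arg(CCU) gene variants at the native locus. Competition ran in YPD at 37°C for 24 hours in six replicates, genotypes needed ≥ 100 starting reads, and estimates < 0.5 were set to 0.5.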

Variant	yeast fitness
U26C A69C	0.885
U26C C27A	0.859
U26C C27U C62U	0.754
U26C C27U U54G G56A	0.54
U26C C27U U59C	0.702
U26C C29G A43U	≤ 0.5
U26C C30G A43U G50A	≤ 0.5
U26C C30G A45U U53A C62U G68C	≤ 0.5
U26C C30G C34U C49U	0.51
U26C C30G G67C	≤ 0.5
U26C C30U C46A U47G G50A	≤ 0.5
U26C C31U A43G G63A	0.611
U26C C33G A36G A42C C49G G58C C62G	≤ 0.5
U26C C33G A36U A57U	≤ 0.5
U26C C33G A45G	≤ 0.5
U26C C33G U59C	0.515
U26C C34U	0.716
U26C C46A U47G G50A	0.541
U26C C46U C62U	0.718
U26C C46U G51A	0.64
U26C C60G	0.642
U26C C61G G63A A69U	0.532
U26C C61U	0.956
U26C C61U C62G	≤ 0.5

Variant	yeast fitness
U26C C62A	0.762
U26C G38C	0.717
U26C G41C C61G A69C	≤ 0.5
U26C G48C G52C A57C G58A	≤ 0.5
U26C G50A	0.932
U26C G68C	0.936
U26C U53C A57U C66G	≤ 0.5
U26C U59A	0.882
U26C U59C	0.793
U26G A36G	0.914
U26G A37C G38A A42G G44C A45G C49U A65U	≤ 0.5
U26G A37U G51A	≤ 0.5
U26G C27A	0.647
U26G C27U G56A A65C	≤ 0.5
U26G C29A	0.578
U26G C30G	0.6
U26G C33G G50C	≤ 0.5
U26G C33G U35A C55U A65C	≤ 0.5
U26G C46A	0.949
U26G C46G C61U	0.824
U26G C49A	0.703
U26G C49G	0.851
U26G C66U	0.862
U26G G48A	1.08

Variant	yeast fitness
U26G G48A A57U	0.598
U26G G48C	0.805
U26G G50C A57G	0.529
U26G G51C	0.588
U26G G52A	0.816
U26G G63C C66U	≤ 0.5
U26G G67C	0.644
U26G U28A A43G C49U C61U G67A	≤ 0.5
U26G U28A A43G C61U G67A	0.599
C27A A36C A42U	≤ 0.5
C27A A36G U53A A70G	≤ 0.5
C27A A36U A37U G48C C61U	≤ 0.5
C27A A37C G52A U59A	≤ 0.5
C27A A37U A70U	0.548
C27A A37U C49U C55U C60G A65C	≤ 0.5
C27A A40G C61G	0.614
C27A A43C A69C	0.748
C27A A43C U54C	0.624
C27A A45U G52A	≤ 0.5
C27A A57C C66U	0.538
C27A A65U	0.678
C27A C29U G48A G68C	≤ 0.5
C27A C30G G41C C61G C62U A69U	0.557
C27A C31A G52A G58C	≤ 0.5

Variant	yeast fitness
C27A C31G G44C	≤ 0.5
C27A C31G G50A	0.661
C27A C31G U54C	0.744
C27A C31U	0.941
C27A C31U C60G	≤ 0.5
C27A C33G G39A C49G	≤ 0.5
C27A C46A A69G	0.582
C27A C49U C61A	≤ 0.5
C27A C61G C66U A69U	≤ 0.5
C27A C61U C66U	≤ 0.5
C27A C62G A65U	≤ 0.5
C27A C66G A70C	≤ 0.5
C27A G38C	0.609
C27A G38C G51C A69U	≤ 0.5
C27A G39A A42C G48C C60U	≤ 0.5
C27A G39A A57G	≤ 0.5
C27A G39C A57U A70U	≤ 0.5
C27A G39C C46A	≤ 0.5
C27A G39C C55G A65U	≤ 0.5
C27A G39C C55G A70C	≤ 0.5
C27A G41C A43C G48A C66U	0.546
C27A G44C	0.782
C27A G52C	0.562
C27A G58C	1.13

Variant	yeast fitness
C27A G67A	0.807
C27A G67C	0.786
C27A G67U	0.745
C27A G68C	0.893
C27A U28C C29G C61A	0.664
C27A U28C G67U A70G	≤ 0.5
C27A U32A U59C	≤ 0.5
C27A U32G G51A G56C A70G	≤ 0.5
C27A U35A A43U	≤ 0.5
C27A U59C A69U	0.713
C27G A36C	≤ 0.5
C27G A36C C46U G51C	0.54
C27G A36C G44A	≤ 0.5
C27G A36U U53A	≤ 0.5
C27G A37C A57C	≤ 0.5
C27G A37G U64A	≤ 0.5
C27G A40C C55G	≤ 0.5
C27G A40C C60U	≤ 0.5
C27G A40G	0.594
C27G A40G G48A A57C U64A	≤ 0.5
C27G A40U	0.682
C27G A42G A57G U59G	≤ 0.5
C27G A42G C60A	≤ 0.5
C27G A42U	0.721

Variant	yeast fitness
C27G A42U G48A	≤ 0.5
C27G A42U U53C	≤ 0.5
C27G A43C C60G	≤ 0.5
C27G A43G	0.636
C27G A45C C49U G52A U59C	0.6
C27G A45C G58C	0.644
C27G A45U	0.656
C27G A65C A70C	0.53
C27G A69U	0.738
C27G A70U	0.74
C27G C29A C61U	≤ 0.5
C27G C29G C30U	≤ 0.5
C27G C30A C34G A45G C62U A69G	≤ 0.5
C27G C30G	≤ 0.5
C27G C30G C31U A42G U54C	≤ 0.5
C27G C30U G56A	≤ 0.5
C27G C30U G67A A70G	≤ 0.5
C27G C30U U32C G51C U64A	≤ 0.5
C27G C31A A57U	0.573
C27G C31G A43C	0.545
C27G C31G G68A	≤ 0.5
C27G C33G C60U C61G	0.503
C27G C33U	0.592
C27G C34G A37U	≤ 0.5

Variant	yeast fitness
C27G C34U A43C A57U G58A C62G	≤ 0.5
C27G C49A A70U	≤ 0.5
C27G C49A G52C C60U	≤ 0.5
C27G C49U A65C	≤ 0.5
C27G C61U	0.594
C27G C61U A69U	0.532
C27G C62U	0.688
C27G C62U A65U	0.554
C27G G44C	0.569
C27G G44C A45G	0.53
C27G G44C U47C	≤ 0.5
C27G G52A	0.941
C27G G58A	0.698
C27G G58C U59C G63A	≤ 0.5
C27G U28A A65U	≤ 0.5
C27G U28A C30G C31U	0.51
C27G U28A C30G C31U C60A A70C	≤ 0.5
C27G U28A C61U A65U A70U	≤ 0.5
C27G U28G A36G U64C	≤ 0.5
C27G U32A C34A C55A	≤ 0.5
C27G U32A U54G	≤ 0.5
C27G U32G A42C C66U	≤ 0.5
C27G U47C A70U	0.545
